The subject of data set [1] is Human alphaherpesvirus 1. In words: Antiviral activity against Herpes simplex virus 1 assessed as plaque reduction at 0.18 x 10^-5 M by cell-based assay relative to control. It is filed as functional. The procedure, abridged: (§1)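 HSV-1 plaque-reduction assay by the Hsiung–Melnick procedure. Challenge was 125-300 plaque-forming units. An ara-A control was run alongside each sample at the same molar concentration with an identical virus challenge. Data were confirmed by duplicate assay (±10%).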

Data set [2] has as its system Human alphaherpesvirus 2. As to the kind of experiment: Antiviral activity against Herpes simplex virus 2 Magill infected in guinea pig assessed as prevention of paralysis at 3% compound concentration treated intravaginally bid for 4 days measured on day 16 post-infection. Type of data set: functional, organism-based. The gist of the method: (§2)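 Animals were infected intravaginally with 1 × 10^2.82 PFU in 0.1 mL. Drug ointments were given intravaginally starting 4 h postinfection, then twice daily for 4 days, filling the vagina. Clinical signs were scored as animals positive/infected. Cure meant no symptoms, or symptoms healed by day 16 postinfection; it was reported as cured/infected.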

Data set [3] has as its system Human alphaherpesvirus 1. As to the kind of experiment: Antiviral activity against Herpes simplex virus 1 assessed as plaque reduction at 1.75 x 10^-5 M by cell-based assay relative to vidarabine. It is filed as functional. The procedure, abridged:
as §1

Data set [4] deals with T1, Adenosine deaminase (Bos taurus, UniProt P56658).
T1 sequence (P56658 whole entry): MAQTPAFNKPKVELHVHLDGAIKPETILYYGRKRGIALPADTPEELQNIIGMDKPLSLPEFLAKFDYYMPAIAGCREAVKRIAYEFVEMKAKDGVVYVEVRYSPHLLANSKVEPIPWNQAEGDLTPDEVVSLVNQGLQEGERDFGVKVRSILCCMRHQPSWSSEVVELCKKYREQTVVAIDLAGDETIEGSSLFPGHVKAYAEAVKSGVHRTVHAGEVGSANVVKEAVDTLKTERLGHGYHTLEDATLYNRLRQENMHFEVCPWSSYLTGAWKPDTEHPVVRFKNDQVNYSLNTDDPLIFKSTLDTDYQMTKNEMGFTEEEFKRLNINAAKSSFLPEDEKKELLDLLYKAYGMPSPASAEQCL
As to the kind of experiment: Activity of calf mucosal adenosine deaminase assessed as enzyme-mediated drug metabolism by liquid chromatographic analysis. It is filed as ADME. As to conditions: cattle. The procedure, abridged: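 Drug exposed to the deaminase, with enzyme level also raised 10- and 100-fold. Reaction mixtures analysed by reverse-phase C18 LC (aqueous acetonitrile eluent, 254-nm UV detection) for unchanged substrate.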

The test system of data set [5] is Human alphaherpesvirus 2. As to the kind of experiment: Antiviral activity against Herpes simplex virus 2 Magill infected in guinea pig assessed as prevention of vaginal discharge at 3% compound concentration treated intravaginally bid for 4 days measured on day 16 post-infection. Type of data set: functional, organism-based. The gist of the method:
as §2

A short description of data set [6]: Aqueous solubility of the compound at pH 7. It is filed as physicochemical.
Data set [7] concerns Human alphaherpesvirus 1. In words: Antiviral activity against Herpes simplex virus 1 assessed as plaque reduction at 1.75 x 10^-5 M by cell-based assay relative to control. It is filed as functional. The gist of the method: as §1
In data set [8] the test system is Human alphaherpesvirus 2. As to the kind of experiment: Antiviral activity against Herpes simplex virus 2 Magill infected in guinea pig assessed as prevention of vesiculation of labia and vulva at 3% compound concentration treated intravaginally bid for 4 days measured on day 16 post-infection. It is filed as functional, organism-based. The procedure, abridged: as §2

Data set [9] relates to Human alphaherpesvirus 2. As to the kind of experiment: Antiviral activity against Herpes simplex virus 2 Magill infected in guinea pig assessed as prevention of vulvo-vaginal swelling at 3% compound concentration treated intravaginally bid for 4 days measured on day 16 post-infection. It is filed as functional, organism-based. The procedure, abridged: as §2
Data set [10] has as its system Human alphaherpesvirus 2. As to the kind of experiment: Antiviral activity against Herpes simplex virus 2 Magill infected in guinea pig assessed as cured animal at 3% compound concentration treated intravaginally bid for 4 days measured on day 16 post-infection. Type of data set: functional, organism-based. The gist of the method: as §2
The subject of data set [11] is Human alphaherpesvirus 2. As to the kind of experiment: Antiviral activity against Herpes simplex virus 2 Magill infected in guinea pig assessed as prevention of inflammation at 3% compound concentration treated intravaginally bid for 4 days measured on day 16 post-infection. Type of data set: functional, organism-based. The procedure, abridged: as §2
The species entered for data set [12] is Cavia porcellus. In words: Toxicity in albino guinea pig assessed as occurrence of irritation at 3% compound concentration treated intravaginally bid for 4 days. It is filed as organism-based. As to conditions: in vivo, other, 96 h.
Data set [13] deals with Human alphaherpesvirus 1. In words: Antiviral activity against Herpes simplex virus 1 assessed as plaque reduction at 0.18 x 10^-5 M by cell-based assay relative to vidarabine. It is filed as functional. The gist of the method: as §1
In data set [14] the test system is Human alphaherpesvirus 2. As to the kind of experiment: Antiviral activity against Herpes simplex virus 2 Magill infected in guinea pig assessed as prevention of death at 3% compound concentration treated intravaginally bid for 4 days measured on day 16 post-infection. It is filed as functional, organism-based. The procedure, abridged: as §2
In data set [15] the test system is Human alphaherpesvirus 2. In words: Antiviral activity against Herpes simplex virus 2 Magill infected in guinea pig assessed as prevention of inflammation at 10% compound concentration treated intravaginally bid for 4 days measured on day 16 post-infection. It is filed as functional, organism-based. The gist of the method: as §2
For data set [16], the system named is Human alphaherpesvirus 2. As to the kind of experiment: Antiviral activity against Herpes simplex virus 2 Magill infected in guinea pig assessed as prevention of vaginal discharge at 10% compound concentration treated intravaginally bid for 4 days measured on day 16 post-infection. It is filed as functional, organism-based. The gist of the method: as §2
For data set [17], the system named is Human alphaherpesvirus 2. In words: Antiviral activity against Herpes simplex virus 2 Magill infected in guinea pig assessed as prevention of vesiculation of labia and vulva at 10% compound concentration treated intravaginally bid for 4 days measured on day 16 post-infection. Type of data set: functional, organism-based. The procedure, abridged: as §2
For data set [18], the system named is Human alphaherpesvirus 2. In words: Antiviral activity against Herpes simplex virus 2 Magill infected in guinea pig assessed as cured animal at 10% compound concentration treated intravaginally bid for 4 days measured on day 16 post-infection. It is filed as functional, organism-based. The gist of the method:
as §2

Data set [19] concerns Human alphaherpesvirus 2. In words: Antiviral activity against Herpes simplex virus 2 Magill infected in guinea pig assessed as prevention of paralysis at 10% compound concentration treated intravaginally bid for 4 days measured on day 16 post-infection. Type of data set: functional, organism-based. The procedure, abridged: as §2
The subject of data set [20] is Human alphaherpesvirus 2. As to the kind of experiment: Antiviral activity against Herpes simplex virus 2 Magill infected in guinea pig assessed as prevention of death at 10% compound concentration treated intravaginally bid for 4 days measured on day 16 post-infection. Type of data set: functional, organism-based. The gist of the method:
as §2

The test system of data set [21] is Human alphaherpesvirus 1. As to the kind of experiment: Antiviral activity against Herpes simplex virus 1 assessed as plaque reduction at 1.67 x 10^-5 M by cell-based assay relative to control. It is filed as functional. The gist of the method:
as §1

Data set [22] has as its system Human alphaherpesvirus 1. In words: Antiviral activity against Herpes simplex virus 1 assessed as plaque reduction at 1.67 x 10^-5 M by cell-based assay relative to vidarabine. Type of data set: functional. The gist of the method:
as §1

The subject of data set [23] is Human alphaherpesvirus 1. In words: Antiviral activity against Herpes simplex virus 1 assessed as plaque reduction at 1.76 x 10^-5 M by cell-based assay relative to vidarabine. It is filed as functional. The gist of the method: as §1
Data set [24] deals with Human alphaherpesvirus 1. In words: Antiviral activity against Herpes simplex virus 1 assessed as plaque reduction at 5.47 x 10^-5 M by cell-based assay relative to vidarabine. Type of data set: functional. The procedure, abridged:
as §1

Data set [25] has as its system Human alphaherpesvirus 1. As to the kind of experiment: Antiviral activity against Herpes simplex virus 1 assessed as plaque reduction at 1.76 x 10^-5 M by cell-based assay relative to control. Type of data set: functional. The gist of the method:
as §1

Each structure is given as a SMILES string. ≈ marks a conversion by molar mass, not a printed value. Calls of active or inactive are those of the source. The calls are words filed in the database; no cut-off is given here.

A word on the inhibition: it is the percentage by which the read-out fell short of the control. In general, solubility refers to the dissolved amount per volume that the medium holds.

`CC(=O)O[C@H]1[C@H](OC(C)=O)[C@@H](CO)O[C@H]1n1cnc2c(N)ncnc21`: the inhibition at 1.8 µM stood at 0% in data set [1] and 40% in [13]. In addition, the outcome in [2], in data set [5], in data set [8], in data set [9], in [10] and in data set [11] was Active. Also, the result in data set [14] was Active. Further, the values for the inhibition at 17.5 µM in [3] and in [7] were 100% and 68%, respectively. Also, the Stability entry in [4] was “Stable”. Besides, the solubility in [6] (aqueous, read-out: solubility) was 33000 µg/mL (≈ 93.9 mM). The Activity entry in data set [12] is “Non-toxic”.
On to `Nc1ncnc2c1ncn2[C@@H]1O[C@H](COP(=O)(O)O)[C@@H](O)[C@@H]1O`, for which the outcome in data set [15], in data set [16], in data set [17], in data set [18], in data set [19] and in data set [20] was Active.
Consider `CC(C)(C)C(=O)OC[C@H]1O[C@@H](n2cnc3c(N)ncnc32)[C@@H](O)[C@@H]1OC(=O)C(C)(C)C`, for which the Stability entry in data set [4] is given as “Stable”. Also, the values for the inhibition at 16.7 µM in [21] and in data set [22] were 0% and 100%, respectively. Moreover, the solubility in data set [6] (aqueous, read-out: solubility) was less than 10 µg/mL.
With `CCC(=O)OC[C@H]1O[C@@H](n2cnc3c(N)ncnc32)[C@@H](O)[C@@H]1OC(=O)CC`, the inhibition at 1.8 µM was 0% in [1] and 23% in data set [13]. Also, the inhibition at 17.6 µM in [23] is 76%. Also, the Stability entry in data set [4] is on record as “Stable”. Besides, the solubility in data set [6] (aqueous, read-out: solubility) was 2300 µg/mL (≈ 6.06 mM).
For `Nc1ncnc2c1ncn2[C@@H]1O[C@H](CO)[C@@H](OC(=O)c2ccccc2)[C@@H]1OC(=O)c1ccccc1`, the inhibition at 54.7 µM in data set [24] came out at 100%. Also, the Stability entry in data set [4] was “Stable”. Further, the solubility in data set [6] (aqueous, read-out: solubility) was less than 10 µg/mL.
Take `CCC(=O)O[C@H]1[C@H](O)[C@H](n2cnc3c(N)ncnc32)O[C@@H]1CO`: the inhibition at 1.8 µM in data set [1] amounted to 5%; in data set [13] it was 36%. In addition, the inhibition at 17.6 µM came out at 80% in [25] and 87% in [23]. The Stability result in data set [4] was “Unstable”. In data set [6] (buffer), the solubility entry is “soluble”.
Turning to `CCC(=O)O[C@H]1[C@H](O)[C@@H](CO)O[C@H]1n1cnc2c(N)ncnc21`, the results for the inhibition at 1.8 µM in data set [1] and in data set [13] were 4% and 36%, respectively. The inhibition at 17.6 µM in [25] came out at 35%; in [23] it was 88%. The Stability result in [4] is “Stable”. For the same compound, the solubility result in data set [6] (buffer) was “soluble”.

The values above are taken from ChEMBL document CHEMBL3228031, “Prodrugs of 9-(beta-D-arabinofuranosyl)adenine 2. Synthesis and evaluation of a number of 2',3'- and 3',5'-di-O-acyl derivatives” (J Med Chem, 1979).
